Measured values pooled from the literature.
Compare with care: the assays were run in different laboratories.
Target: Mitogen-activated protein kinase kinase kinase 10 (MAP3K10, Homo sapiens, UniProt Q02779)

With `Nc1ncc(-c2nc(N3CCOCC3)nc(N3CCOCC3)n2)c(C(F)F)n1` the remaining binding was 53% (binding; competition with immobilised ligand; 10 µM).
`N#CC1(c2ccccn2)CCN(Cc2cc(C(=O)O)c(=O)n3ccccc23)CC1` gave a remaining binding of 97% (cell-free assay; competition with immobilised ligand; 1 µM).
With `COc1ncccc1-c1cnn2ccc(N3CCN(C(=O)OC(C)C)CC3)nc12` the remaining binding was 96% (binding; competition with immobilised ligand; 1 µM).
`O=c1[nH]c2ccccc2n1C1CCN(Cc2ccc(-c3[nH]c4cc5ncnc5cc4nc3-c3ccccc3)cc2)CC1` gave a remaining signal of 102% (cell-free assay; 0.5 µM).
For `Cn1cc(-c2cccc(N3CCc4c(sc5c4CC(C)(C)C5)C3=O)c2CO)cc(Nc2ccncn2)c1=O`, the inhibition was -5% (enzyme activity; inhibitor; 1 µM).
`Cn1cncc1[C@@](O)(COc1ccc(C#N)cc1-c1ccc(OC(F)(F)F)cc1)c1ccc(C#N)cc1` has a remaining binding of 98% (cell-free assay; competition with immobilised ligand; 1 µM).
`Cn1cc(-c2cc(F)cc(N3CCn4c(cc5c4CCCC5)C3=O)c2CO)cc(Nc2ccc(N3CCN(C4COC4)CC3)cn2)c1=O` gave an inhibition of -7% (enzyme activity; inhibitor; 0.1 µM).
`CC(C)(C)c1cc(C=C(C#N)C#N)cc(Br)c1O` has a remaining activity of 100% (enzyme activity; inhibitor; 0.5 µM).
The remaining binding of `Cc1nn(C)cc1-c1nc2c(N3CCN(Cc4ccc(Cl)cc4)CC3)c(Cl)cnc2[nH]1` is reported as 5.4% (binding; competition with immobilised ligand; 1 µM).
